Shown are actives, neighbours in structure and some others; about 6.4% of the full set was active somewhere.
PostGolgi yeast: growth inhibition of a yeast mutant, post-Golgi transport screen. 98,000 compounds, 0.9% hits. inhibition, % at 10 µM. post-Golgi transport phenotypic cell assay. AID 739;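 further: yeast cells grown in 1536-well plates; yeast grown about 18 h at 30C before absorbance read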
EphB4 ephrin blk: EphB4-ephrin-B2 interaction antagonism; P54760; EphB4 LBD / TNYL-RAW-Alexa532 peptide, fluorescence polarization; inhibition, % at 7 µM; 97,000 compounds, 0.15% hits;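 active means inhibition above the screen-wide mean inhibition plus 3 SD, cut at about 15% in these data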
Target sequence (P54760 whole entry, looked up, the tested form may be a part): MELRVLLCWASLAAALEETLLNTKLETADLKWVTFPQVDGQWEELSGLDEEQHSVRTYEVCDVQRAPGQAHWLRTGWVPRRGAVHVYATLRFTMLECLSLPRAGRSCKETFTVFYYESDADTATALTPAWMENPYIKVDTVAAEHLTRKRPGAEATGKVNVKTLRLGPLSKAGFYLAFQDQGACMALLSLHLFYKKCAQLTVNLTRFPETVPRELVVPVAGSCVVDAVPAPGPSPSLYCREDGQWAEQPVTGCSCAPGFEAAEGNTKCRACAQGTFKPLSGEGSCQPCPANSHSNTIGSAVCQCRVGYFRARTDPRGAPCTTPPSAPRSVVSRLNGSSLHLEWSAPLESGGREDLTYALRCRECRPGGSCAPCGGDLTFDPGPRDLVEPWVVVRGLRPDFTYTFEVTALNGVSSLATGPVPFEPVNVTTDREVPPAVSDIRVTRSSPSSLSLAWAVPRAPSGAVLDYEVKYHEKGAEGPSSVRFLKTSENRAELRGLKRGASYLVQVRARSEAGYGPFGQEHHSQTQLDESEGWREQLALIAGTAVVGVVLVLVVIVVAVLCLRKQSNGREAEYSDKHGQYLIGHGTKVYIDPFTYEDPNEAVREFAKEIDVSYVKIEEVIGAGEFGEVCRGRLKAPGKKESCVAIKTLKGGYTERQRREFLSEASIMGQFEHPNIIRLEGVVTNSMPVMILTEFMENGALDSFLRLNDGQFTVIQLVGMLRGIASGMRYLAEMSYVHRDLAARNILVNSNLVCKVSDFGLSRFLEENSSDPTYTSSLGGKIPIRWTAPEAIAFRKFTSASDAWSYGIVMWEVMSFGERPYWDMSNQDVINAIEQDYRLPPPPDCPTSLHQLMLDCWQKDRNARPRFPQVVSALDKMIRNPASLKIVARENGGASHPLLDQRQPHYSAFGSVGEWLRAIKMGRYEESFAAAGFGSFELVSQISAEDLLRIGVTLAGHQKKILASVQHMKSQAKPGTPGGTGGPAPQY
Plk1 PBD FP: inhibitors of human Plk1 polo box domain binding; Plk1 PBD phosphopeptide binding, fluorescence polarization; 97,000 compounds, 0.13% hits; P53350; inhibition, %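 (tested at about 20 µM)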; in the data active means inhibition above about 34%, passing the limit was not always enough
PostGolgi ctrl: growth of the yeast control strain, post-Golgi counter-screen. efflux-deficient yeast background strain, growth absorbance A615, 16 h. inhibition, % at 10 µM. 98,000 compounds, 5% hits. AID 738
HIV Rev-RRE inh: inhibitors of HIV-1 Rev-RRE RNA interaction; Rev peptide-RRE RNA binding, FRET; inhibition, % at 8 µM; 97,000 compounds, 0.79% hits; AID 704;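 active means inhibition above the screen-wide mean plus 3 SD, cut at about 35% in these data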
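Test system – labelled RRE RNA duplex and labelled Rev peptide · Signal – fluorescein-to-Cy5 FRET, 480 nm excitation · Evaluation – % inhibition of FRET ratio versus controls · Benchmarks – DMSO low control, neomycin B high control · Incubation – 5 min RNA-compound premix plus 15 min binding step, 25 °C · Medium – HEPES pH 7.5 salt buffer with EDTA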
PLK1 kinase inh: PLK1 (human) kinase inhibition. 97,000 compounds, 0.53% hits. P53350. inhibition, % at 10 µM. AID 619. recombinant PLK1 kinase, TR-FRET peptide phosphorylation;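 active means inhibition of 50% or more in the single-concentration screen; inactive means inhibition below 50%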
Each line names hits and unclear results; the compound was inactive in the other large screens; [ ] = another dose, or the depositor's remark. Unless noted, no stated cut-off is given here; in the data, active means inhibition above about 30%; inactive means the rest.

COc1ccc(NC(=O)Nc2cc(C)ccc2OC)cc1	none
COc1cccc(NC(=O)COC(=O)c2ccc(S(=O)(=O)NCc3ccco3)cc2)c1	none
N#CC1=C(N)SC(N)=C(C#N)C1CCC1CCCCC1	HIV Rev-RRE inh 68
COc1ccc(-n2c(N)c(C(=O)NCC3CCCO3)c3nc4ccccc4nc32)c(OC)c1 (centres undefined)	none
COc1ccc(C(c2nnnn2Cc2ccc(F)cc2)N2CCN(c3ccccc3)CC2)cc1 (centres undefined)	PostGolgi ctrl 36.7
O=c1c2cccnc2[nH]c(=S)n1CCCN1CCN(c2ccc(F)cc2)CC1	PostGolgi ctrl 42
COc1cccc(N2C(=O)C3C(C2=O)C2C=CC3C23CC3)c1 (centres undefined)	none
O=C(c1cc(-c2cccs2)on1)N1CCN(c2ccc(F)cc2)CC1	none
O=C(Nc1cccc(C(F)(F)F)c1)C12CC3CC(CC(C3)C1)C2	none (no result: PostGolgi yeast, PostGolgi ctrl)
CCN1C(=S)SC(=O)C1=C1C=C(C)N(Cc2ccco2)C(C)=C1	PostGolgi ctrl 38 (no result: EphB4 ephrin blk, Plk1 PBD FP, HIV Rev-RRE inh, PLK1 kinase inh)
C(=C\c1ccccc1)/CN1CCN(c2ncnc3c2oc2ccccc23)CC1	PostGolgi ctrl 30.5
CCN(CC)c1ccc(/C=c2\sc3nnc(-c4ccccc4Cl)n3c2=O)cc1	HIV Rev-RRE inh 134[fluorescence artefact?]
CCn1c(=N)n(CC(=O)C23CC4CC(CC(C4)C2)C3)c2ccccc21	PostGolgi ctrl 34.7 (no result: EphB4 ephrin blk, Plk1 PBD FP, HIV Rev-RRE inh, PLK1 kinase inh)
Cc1ccc(C)c2[nH]c(=O)c(CCNC(=O)c3ccc(Br)o3)cc12	none (no result: PostGolgi yeast, PostGolgi ctrl)
Cc1cc(C)c2c3c(cn2n1)c(=O)n(C)c(=O)n3C	none (no result: PostGolgi yeast, PostGolgi ctrl)
Cc1ccccc1C(=O)O/N=C/c1c(N2CCOCC2)n(C)c2ccccc12	PostGolgi yeast 53.7, PostGolgi ctrl 39.9
O=c1cc(N2CCCCC2)c(-c2ccccc2)nn1Cc1cccc(Cl)c1	PostGolgi ctrl 31.0
COc1ccc(N2CCN(CCCn3c(=S)[nH]c4ncccc4c3=O)CC2)cc1	none
COc1ccccc1-n1c(SCC(=O)Nc2ccccc2C)nc(O)cc1=O	PostGolgi ctrl 37
COc1ccc(N2CCN(C(c3ccccc3)c3nnnn3Cc3ccc(F)cc3)CC2)cc1 (centres undefined)	PostGolgi ctrl 34.1
Cc1cc2nc(SCCOC(=O)Nc3ccc(Cl)cc3)nc(C)c2cc1C	none
CC(C)N(Cc1nc(-c2ccc(Cl)cc2)no1)C(=O)CN(C)S(=O)(=O)c1ccc(Cl)cc1	PostGolgi ctrl 52
CC(C)C(=O)Nc1cccc(-c2cn3ccsc3n2)c1	none
O=C(CCN1CCC(c2ccccc2)C1)c1ccccc1 (centres undefined)	none
COc1ccc(NC(=O)/C(Cl)=C(/Cl)S(=O)(=O)Cc2ccccc2)cn1	PostGolgi ctrl 78
Cc1ccc(-c2cc(-c3ccccc3Cl)[nH]n2)c(O)c1	PostGolgi ctrl 37.6
CCn1c(N)c(C(=O)NCC2CCCO2)sc1=S (centres undefined)	none
COc1cccc(OC)c1-c1nn2c(-c3cc(-c4ccccc4)n[nH]3)nnc2s1	EphB4 ephrin blk 62.5
Cc1ccc2ccccc2c1COC(=O)c1nonc1N	PostGolgi ctrl 74.5
CCOC(=O)N1CCC2(CC1)C(C#N)=C(N)Oc1n[nH]c(C)c12	none
Cc1ccc(NC(=O)NC(=O)CN2C(=O)NC3(CCc4ccccc43)C2=O)c(C)c1 (centres undefined)	none
O=C(Nc1nnc(-c2ccc3c(c2)CCCC3)o1)c1ccccc1	PostGolgi yeast 100.0
CCOC(=O)N1CCC2(CC1)C(C#N)=C(N)Oc1c2c(C)nn1-c1cccc(Cl)c1	PostGolgi ctrl 31.1
OCCCc1nc2n(n1)C(c1ccccc1Cl)C=C(c1cccs1)N2 (centres undefined)	HIV Rev-RRE inh 92.4[fluorescence artefact?]
Cc1c(N2C(=O)/C(=C\c3cccc4ccccc34)SC2=S)c(=O)n(-c2ccccc2)n1C	PostGolgi ctrl 53.6
O=C(NCCOc1ccccc1)C1CCCN1C(=O)c1cccs1 (centres undefined)	PostGolgi ctrl 34
CCOc1ccc(C2C=C(c3ccccc3)Nc3nnnn32)cc1 (centres undefined)	none
COc1cc(/C=C2\OC(=O)c3c(OC)cccc32)ccc1O	none
O=C(NC1CCCCCCC1)C1CCN(c2nc3ccccc3o2)CC1	PostGolgi ctrl 66
CCOC(=O)c1cc2sc(C)cc2n1CC(=O)NCCc1ccccc1	none
COc1cccc(-n2nnnc2SCC(=O)c2cc(OC)ccc2OC)c1	none (no result: EphB4 ephrin blk, Plk1 PBD FP, HIV Rev-RRE inh, PLK1 kinase inh)
O=C(COc1cccc(NC(=O)c2ccco2)c1)c1ccccc1	none
Clc1ccc(OCc2nn3c(C4CCCCC4)nnc3s2)c(Cl)c1	PostGolgi ctrl 38.7
CCS(=O)(=O)c1ccc(-c2csc(-c3ccccc3)n2)c(Cl)c1Cl	none
O=[N+]([O-])c1ccc2c(c1)C(N1CCOCC1)/C(=C/COc1ccc(F)cc1)O2 (centres undefined)	none
O=S(=O)(/N=C(/Nc1ccccn1)c1ccccc1)c1ccccc1	none
CC(=O)Nc1cccc(NC(=O)C2CC(=O)N(c3ccc(C)cc3)C2)c1 (centres undefined)	none
CC(=O)c1ccc(NC(=O)C2CCCN2S(=O)(=O)c2cccc3cccnc23)cc1 (centres undefined)	PostGolgi ctrl 31.3
Cc1ccccc1-c1nnc(SCCOc2ccc3c(C)cc(=O)oc3c2)o1	none
COc1ccc(C2C=C(c3ccccc3)Nc3ncnn32)cc1 (centres undefined)	HIV Rev-RRE inh 44.9
O=C(CCN1CCC(c2ccccc2)C1)c1cccs1 (centres undefined)	PostGolgi ctrl 38.8
CN(C)CCCNC(=O)C1CCNCC1	none (no result: EphB4 ephrin blk, Plk1 PBD FP, HIV Rev-RRE inh, PLK1 kinase inh)
CC(=O)Nc1ccccc1N(C)S(=O)(=O)c1ccc(C)cc1	none
COc1ccccc1CNC(=O)N[C@@H](Cc1ccccc1)C(=O)O	none
CC(C)N(Cc1nc(-c2ccccc2)no1)C(=O)c1ccc(Cl)cc1	none
CC(C)(C)NS(=O)(=O)c1cccc(S(=O)(=O)c2cccc(S(=O)(=O)NC(C)(C)C)c2)c1	none
CC1(C)C(C=C(Cl)Cl)C1C(=O)N1CCN(c2ccccc2)CC1 (centres undefined)	PostGolgi ctrl 70.5
COc1ccc(C2=Nn3c(nnc3-c3ccc(OC)cc3)SC2)cc1	PostGolgi ctrl 42.3
CC(NS(=O)(=O)c1cccc(Cl)c1)C(=O)Nc1ccc(-c2nc3ccccc3s2)cc1 (centres undefined)	none
CC[n+]1c(/C=C/Nc2ccccc2)oc2ccccc21	HIV Rev-RRE inh 52.0
COc1ccc2c(=O)c3c(=O)n(Cc4ccco4)c(-c4ccccc4)nc3oc2c1	PostGolgi ctrl 58.0
CCCCn1cc(C(=O)c2cc(Br)ccc2O)cc(C#N)c1=O	none
Cc1nc2ccccc2n2c(-c3ccccc3)c3c(=O)n(C)c(=O)n(C)c3c12	PostGolgi ctrl 46.7
CCOc1ccccc1C1C(C(N)=O)=C(C)Nc2nc(CCCO)nn21 (centres undefined)	none
COc1ccc2nc(N3CCC(C)CC3)c(C#N)cc2c1	none
COc1ccccc1C(=O)N(Cc1nc(-c2ccc(Cl)cc2)no1)C(C)C	PostGolgi ctrl 32
